Measurements: ChEMBL document CHEMBL1138362, “Dihydro-alkylthio-benzyl-oxopyrimidines as inhibitors of reverse transcriptase: synthesis and rationalization of the biological data on both wild-type enzyme and relevant clinical mutants” (J Med Chem, 2007)

Tested on: Human immunodeficiency virus 1
Test: Antiviral activity against HIV1 with reverse transcriptase Y188L mutation in MT4 cells after 5 days by MTT method
Type: functional, organism-based
Settings: Human immunodeficiency virus 1, MT4, 120 h
How it was run: (§1)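 MT-4 cells from the NIH AIDS Reagent Program were infected with mutant HIV-1 (K103N or Y188L, from the MRC Centralised Facility) in the presence of graded drug concentrations. Mock-infected cells were used for cytotoxicity. Viable cells were counted by MTT colorimetry at day 5 post-infection.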

| Structure (SMILES) | EC50 |
| --- | --- |
| Cc1c(Cc2c(Cl)cccc2Cl)nc(SCC(=O)c2ccc(C#N)cc2)[nH]c1=O | > 56.3 µM |
| CCc1c(Cc2c(F)cccc2F)nc(SCc2ccc(C#N)cc2)[nH]c1=O | > 63 µM |
| COc1ccc(CSc2nc(Cc3c(F)cccc3F)c(C)c(=O)[nH]2)cc1OC | > 39.7 µM |
| Cc1c(Cc2c(F)cccc2F)nc(SCc2ccc3c(c2)OCO3)[nH]c1=O | > 62.2 µM |
| CCc1c(Cc2c(Cl)cccc2Cl)nc(SCc2ccc(C#N)cc2)[nH]c1=O | > 58.1 µM |
| Cc1c(Cc2ccc(C#N)cc2)nc(SCc2ccc([N+](=O)[O-])cc2)[nH]c1=O | > 26.4 µM |
| CCc1c(Cc2c(Cl)cccc2Cl)nc(SCc2ccc([N+](=O)[O-])cc2)[nH]c1=O | > 55.6 µM |
| COc1ccc(CSc2nc(Cc3ccc(C#N)cc3)c(C)c(=O)[nH]2)cc1 | > 66.3 µM |
| Cc1c(C(C)c2c(F)cccc2F)nc(SCc2ccc([N+](=O)[O-])cc2)[nH]c1=O (stereo unspecified) | 0.22 µM |
| COC(=O)c1ccc(CSc2nc(Cc3c(F)cccc3F)c(C)c(=O)[nH]2)cc1 | > 34.1 µM |
| COc1ccc(COCCSc2nc(Cc3c(F)cccc3F)c(C)c(=O)[nH]2)cc1 | > 55.9 µM |

Tested on: Human immunodeficiency virus type 1 reverse transcriptase (Human immunodeficiency virus 1), Q72547 [Y181I]
Test: Antiviral activity against HIV1 reverse transcriptase Y181I mutant
Settings: not given

| Structure (SMILES) | ID50 |
| --- | --- |
| Cc1c(Cc2c(Cl)cccc2Cl)nc(SCC(=O)c2ccc(C#N)cc2)[nH]c1=O | > 20 µM |
| CCc1c(Cc2c(F)cccc2F)nc(SCc2ccc(C#N)cc2)[nH]c1=O | > 20 µM |
| COc1ccc(CSc2nc(Cc3c(F)cccc3F)c(C)c(=O)[nH]2)cc1OC | > 20 µM |
| Cc1c(Cc2c(F)cccc2F)nc(SCc2ccc3c(c2)OCO3)[nH]c1=O | > 20 µM |
| CCc1c(Cc2c(Cl)cccc2Cl)nc(SCc2ccc(C#N)cc2)[nH]c1=O | > 20 µM |
| Cc1c(Cc2ccc(C#N)cc2)nc(SCc2ccc([N+](=O)[O-])cc2)[nH]c1=O | > 20 µM |
| CCc1c(Cc2c(Cl)cccc2Cl)nc(SCc2ccc([N+](=O)[O-])cc2)[nH]c1=O | > 20 µM |
| COc1ccc(CSc2nc(Cc3ccc(C#N)cc3)c(C)c(=O)[nH]2)cc1 | > 20 µM |
| Cc1c(C(C)c2c(F)cccc2F)nc(SCc2ccc([N+](=O)[O-])cc2)[nH]c1=O (stereo unspecified) | > 20 µM |
| COC(=O)c1ccc(CSc2nc(Cc3c(F)cccc3F)c(C)c(=O)[nH]2)cc1 | > 20 µM |
| COc1ccc(COCCSc2nc(Cc3c(F)cccc3F)c(C)c(=O)[nH]2)cc1 | > 20 µM |

Molecular target: Human immunodeficiency virus type 1 reverse transcriptase (Human immunodeficiency virus 1) (UniProt Q72547)
Test: Antiviral activity against wild type HIV1 reverse transcriptase
Settings: not given

| Structure (SMILES) | ID50 |
| --- | --- |
| Cc1c(Cc2c(Cl)cccc2Cl)nc(SCC(=O)c2ccc(C#N)cc2)[nH]c1=O | 0.2 µM |
| CCc1c(Cc2c(F)cccc2F)nc(SCc2ccc(C#N)cc2)[nH]c1=O | 0.17 µM |
| COc1ccc(CSc2nc(Cc3c(F)cccc3F)c(C)c(=O)[nH]2)cc1OC | 0.5 µM |
| Cc1c(Cc2c(F)cccc2F)nc(SCc2ccc3c(c2)OCO3)[nH]c1=O | > 20 µM |
| CCc1c(Cc2c(Cl)cccc2Cl)nc(SCc2ccc(C#N)cc2)[nH]c1=O | 0.1 µM |
| Cc1c(Cc2ccc(C#N)cc2)nc(SCc2ccc([N+](=O)[O-])cc2)[nH]c1=O | > 20 µM |
| CCc1c(Cc2c(Cl)cccc2Cl)nc(SCc2ccc([N+](=O)[O-])cc2)[nH]c1=O | 0.075 µM |
| COc1ccc(CSc2nc(Cc3ccc(C#N)cc3)c(C)c(=O)[nH]2)cc1 | > 20 µM |
| Cc1c(C(C)c2c(F)cccc2F)nc(SCc2ccc([N+](=O)[O-])cc2)[nH]c1=O (stereo unspecified) | 0.03 µM |
| COC(=O)c1ccc(CSc2nc(Cc3c(F)cccc3F)c(C)c(=O)[nH]2)cc1 | 0.5 µM |
| COc1ccc(COCCSc2nc(Cc3c(F)cccc3F)c(C)c(=O)[nH]2)cc1 | 0.197 µM |

Tested on: Human immunodeficiency virus 1
Test: Antiviral activity against HIV1 with reverse transcriptase Y181C mutation in MT4 cells after 5 days by MTT method
Type: functional, organism-based
Settings: Human immunodeficiency virus 1, MT4, 120 h

| Structure (SMILES) | EC50 |
| --- | --- |
| Cc1c(Cc2c(Cl)cccc2Cl)nc(SCC(=O)c2ccc(C#N)cc2)[nH]c1=O | 1.31 µM |
| CCc1c(Cc2c(F)cccc2F)nc(SCc2ccc(C#N)cc2)[nH]c1=O | 1.33 µM |
| COc1ccc(CSc2nc(Cc3c(F)cccc3F)c(C)c(=O)[nH]2)cc1OC | 0.74 µM |
| Cc1c(Cc2c(F)cccc2F)nc(SCc2ccc3c(c2)OCO3)[nH]c1=O | 1.32 µM |
| CCc1c(Cc2c(Cl)cccc2Cl)nc(SCc2ccc(C#N)cc2)[nH]c1=O | 3.05 µM |
| Cc1c(Cc2ccc(C#N)cc2)nc(SCc2ccc([N+](=O)[O-])cc2)[nH]c1=O | > 26.4 µM |
| CCc1c(Cc2c(Cl)cccc2Cl)nc(SCc2ccc([N+](=O)[O-])cc2)[nH]c1=O | 1.58 µM |
| COc1ccc(CSc2nc(Cc3ccc(C#N)cc3)c(C)c(=O)[nH]2)cc1 | > 66.3 µM |
| Cc1c(C(C)c2c(F)cccc2F)nc(SCc2ccc([N+](=O)[O-])cc2)[nH]c1=O (stereo unspecified) | 0.44 µM |
| COC(=O)c1ccc(CSc2nc(Cc3c(F)cccc3F)c(C)c(=O)[nH]2)cc1 | 1.35 µM |
| COc1ccc(COCCSc2nc(Cc3c(F)cccc3F)c(C)c(=O)[nH]2)cc1 | > 55.9 µM |

Tested on: Human immunodeficiency virus 1
Test: Antiviral activity against HIV1 with reverse transcriptase IRLL98 mutation in MT4 cells after 5 days by MTT method relative to wild type NL4-3
Type: functional
Settings: not given

| Structure (SMILES) | Fold change |
| --- | --- |
| Cc1cn([C@H]2C[C@H](N=[N+]=[N-])[C@@H](CO)O2)c(=O)[nH]c1=O [ZIDOVUDINE] | 3 |
| Cc1c(Cc2c(Cl)cccc2Cl)nc(SCC(=O)c2ccc(C#N)cc2)[nH]c1=O | 3.2 |
| CCc1c(Cc2c(F)cccc2F)nc(SCc2ccc(C#N)cc2)[nH]c1=O | 45.3 |
| COc1ccc(CSc2nc(Cc3c(F)cccc3F)c(C)c(=O)[nH]2)cc1OC | 1.5 |
| O=C1Nc2ccc(Cl)cc2C(C#CC2CC2)(C(F)(F)F)O1 (single isomer, unassigned) [EFAVIRENZ] | 300 |
| Cc1c(Cc2c(F)cccc2F)nc(SCc2ccc3c(c2)OCO3)[nH]c1=O | 1.8 |
| CCc1c(Cc2c(Cl)cccc2Cl)nc(SCc2ccc(C#N)cc2)[nH]c1=O | 194 |
| COC(=O)c1ccc(CSc2nc(Cc3c(F)cccc3F)c(C)c(=O)[nH]2)cc1 | 6.9 |
| Cc1ccnc2c1NC(=O)c1cccnc1N2C1CC1 [NEVIRAPINE] | 144 |

Tested on: Human immunodeficiency virus 1
Test: Antiviral activity against HIV1 with reverse transcriptase K103N mutation in MT4 cells after 5 days by MTT method
Type: functional, organism-based
Settings: Human immunodeficiency virus 1, MT4, 120 h
How it was run: as §1

| Structure (SMILES) | EC50 |
| --- | --- |
| Cc1c(Cc2c(Cl)cccc2Cl)nc(SCC(=O)c2ccc(C#N)cc2)[nH]c1=O | 12.2 µM |
| CCc1c(Cc2c(F)cccc2F)nc(SCc2ccc(C#N)cc2)[nH]c1=O | 7.78 µM |
| COc1ccc(CSc2nc(Cc3c(F)cccc3F)c(C)c(=O)[nH]2)cc1OC | 9.33 µM |
| Cc1c(Cc2c(F)cccc2F)nc(SCc2ccc3c(c2)OCO3)[nH]c1=O | 10.2 µM |
| CCc1c(Cc2c(Cl)cccc2Cl)nc(SCc2ccc(C#N)cc2)[nH]c1=O | 8.84 µM |
| Cc1c(Cc2ccc(C#N)cc2)nc(SCc2ccc([N+](=O)[O-])cc2)[nH]c1=O | > 26.4 µM |
| CCc1c(Cc2c(Cl)cccc2Cl)nc(SCc2ccc([N+](=O)[O-])cc2)[nH]c1=O | > 55.6 µM |
| COc1ccc(CSc2nc(Cc3ccc(C#N)cc3)c(C)c(=O)[nH]2)cc1 | > 66.3 µM |
| Cc1c(C(C)c2c(F)cccc2F)nc(SCc2ccc([N+](=O)[O-])cc2)[nH]c1=O (stereo unspecified) | 0.66 µM |
| COC(=O)c1ccc(CSc2nc(Cc3c(F)cccc3F)c(C)c(=O)[nH]2)cc1 | 11.2 µM |
| COc1ccc(COCCSc2nc(Cc3c(F)cccc3F)c(C)c(=O)[nH]2)cc1 | > 55.9 µM |

Tested on: Human immunodeficiency virus 1
Test: Antiviral activity against wild type HIV1 NL4-3 in MT4 cells after 5 days by MTT method
Type: functional, organism-based
Settings: Human immunodeficiency virus 1, NL4-3, MT4, 120 h
How it was run: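 MT-4 lymphoid cells, infected with HIV-1 or mock-infected (for cytotoxicity), held with a range of drug concentrations; viable cells scored at day 5 post-infection by tetrazolium (MTT) colorimetry.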

| Structure (SMILES) | EC50 |
| --- | --- |
| Cc1c(Cc2c(Cl)cccc2Cl)nc(SCC(=O)c2ccc(C#N)cc2)[nH]c1=O | 1.08 µM |
| CCc1c(Cc2c(F)cccc2F)nc(SCc2ccc(C#N)cc2)[nH]c1=O | 0.075 µM |
| COc1ccc(CSc2nc(Cc3c(F)cccc3F)c(C)c(=O)[nH]2)cc1OC | 0.2 µM |
| Cc1c(Cc2c(F)cccc2F)nc(SCc2ccc3c(c2)OCO3)[nH]c1=O | 0.15 µM |
| CCc1c(Cc2c(Cl)cccc2Cl)nc(SCc2ccc(C#N)cc2)[nH]c1=O | 0.044 µM |
| Cc1c(Cc2ccc(C#N)cc2)nc(SCc2ccc([N+](=O)[O-])cc2)[nH]c1=O | > 26.4 µM |
| CCc1c(Cc2c(Cl)cccc2Cl)nc(SCc2ccc([N+](=O)[O-])cc2)[nH]c1=O | 0.0666 µM |
| COc1ccc(CSc2nc(Cc3ccc(C#N)cc3)c(C)c(=O)[nH]2)cc1 | 20.3 µM |
| Cc1c(C(C)c2c(F)cccc2F)nc(SCc2ccc([N+](=O)[O-])cc2)[nH]c1=O (stereo unspecified) | 0.0033 µM |
| COC(=O)c1ccc(CSc2nc(Cc3c(F)cccc3F)c(C)c(=O)[nH]2)cc1 | 0.142 µM |
| COc1ccc(COCCSc2nc(Cc3c(F)cccc3F)c(C)c(=O)[nH]2)cc1 | 1.2 µM |

Tested on: Human immunodeficiency virus 1 [K103N]
Test: Antiviral activity against HIV1 reverse transcriptase K103N mutant
Settings: not given

| Structure (SMILES) | ID50 |
| --- | --- |
| Cc1c(Cc2c(Cl)cccc2Cl)nc(SCC(=O)c2ccc(C#N)cc2)[nH]c1=O | > 20 µM |
| CCc1c(Cc2c(F)cccc2F)nc(SCc2ccc(C#N)cc2)[nH]c1=O | 7.5 µM |
| COc1ccc(CSc2nc(Cc3c(F)cccc3F)c(C)c(=O)[nH]2)cc1OC | > 20 µM |
| Cc1c(Cc2c(F)cccc2F)nc(SCc2ccc3c(c2)OCO3)[nH]c1=O | > 20 µM |
| CCc1c(Cc2c(Cl)cccc2Cl)nc(SCc2ccc(C#N)cc2)[nH]c1=O | > 20 µM |
| Cc1c(Cc2ccc(C#N)cc2)nc(SCc2ccc([N+](=O)[O-])cc2)[nH]c1=O | > 20 µM |
| CCc1c(Cc2c(Cl)cccc2Cl)nc(SCc2ccc([N+](=O)[O-])cc2)[nH]c1=O | > 20 µM |
| COc1ccc(CSc2nc(Cc3ccc(C#N)cc3)c(C)c(=O)[nH]2)cc1 | > 20 µM |
| Cc1c(C(C)c2c(F)cccc2F)nc(SCc2ccc([N+](=O)[O-])cc2)[nH]c1=O (stereo unspecified) | 0.6 µM |
| COC(=O)c1ccc(CSc2nc(Cc3c(F)cccc3F)c(C)c(=O)[nH]2)cc1 | > 20 µM |
| COc1ccc(COCCSc2nc(Cc3c(F)cccc3F)c(C)c(=O)[nH]2)cc1 | > 20 µM |
